Assay results from ChEMBL document CHEMBL1121485, “Antiestrogens. Synthesis and evaluation of mammary tumor inhibiting activity of 1,1,2,2-tetraalkyl-1,2 -diphenylethanes” (1980).

Legend:
[1] = target: T1, Estrogen receptor (Bos taurus) (UniProt Q9XSB5+P49884); assay: Association constant for Estrogen receptor; type: protein assay
[2] = target: T1, Estrogen receptor (Bos taurus); assay: Relative binding affinity for Estrogen receptor compared to 17-beta-estradiol; type: protein assay
[3] = target: T2, Estrogen receptor (Mus musculus) (UniProt O08537+P19785); assay: Uterotrophic effect in mice as uterus dry weight(mg) compared to body weight(g) at 0 ug/day dose; type: functional, tissue-based
T2 sequence (O08537 whole entry, looked up): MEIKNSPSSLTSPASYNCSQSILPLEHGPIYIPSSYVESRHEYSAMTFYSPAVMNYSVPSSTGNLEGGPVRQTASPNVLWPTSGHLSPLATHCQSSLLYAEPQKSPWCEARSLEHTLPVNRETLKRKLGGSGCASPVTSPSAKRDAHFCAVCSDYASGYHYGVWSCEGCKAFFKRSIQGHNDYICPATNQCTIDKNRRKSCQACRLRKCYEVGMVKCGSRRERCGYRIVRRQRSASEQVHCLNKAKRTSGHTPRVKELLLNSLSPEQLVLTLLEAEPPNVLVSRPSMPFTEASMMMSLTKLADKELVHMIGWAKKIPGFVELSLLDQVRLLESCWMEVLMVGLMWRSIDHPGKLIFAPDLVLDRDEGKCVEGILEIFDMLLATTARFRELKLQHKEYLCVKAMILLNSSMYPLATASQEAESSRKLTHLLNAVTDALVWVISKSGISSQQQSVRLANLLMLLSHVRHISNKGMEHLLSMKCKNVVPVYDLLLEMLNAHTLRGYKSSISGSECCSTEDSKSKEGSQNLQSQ
T2 sequence (P19785 whole entry, looked up): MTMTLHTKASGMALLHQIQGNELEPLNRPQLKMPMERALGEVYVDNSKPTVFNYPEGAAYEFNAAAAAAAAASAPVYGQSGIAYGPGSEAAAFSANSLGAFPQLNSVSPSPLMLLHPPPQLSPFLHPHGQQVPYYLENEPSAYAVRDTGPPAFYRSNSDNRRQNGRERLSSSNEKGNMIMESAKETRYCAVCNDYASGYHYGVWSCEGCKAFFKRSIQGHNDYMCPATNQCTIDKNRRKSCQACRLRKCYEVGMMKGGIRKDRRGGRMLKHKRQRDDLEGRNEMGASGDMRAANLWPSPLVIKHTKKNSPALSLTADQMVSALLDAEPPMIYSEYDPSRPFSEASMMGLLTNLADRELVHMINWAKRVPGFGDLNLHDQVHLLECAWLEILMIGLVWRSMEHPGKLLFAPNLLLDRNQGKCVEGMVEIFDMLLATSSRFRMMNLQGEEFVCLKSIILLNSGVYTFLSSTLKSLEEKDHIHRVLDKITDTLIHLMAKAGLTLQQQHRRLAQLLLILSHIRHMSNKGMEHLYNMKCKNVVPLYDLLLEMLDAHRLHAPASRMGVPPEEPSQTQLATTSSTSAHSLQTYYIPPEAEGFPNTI
How it was run: (§1)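 Mice aged 20 days at start, dosed sc once daily for 3 days (0.1 mL injections, arachis oil vehicle); vehicle-only control group. Killed 24 h after last dose; body weight recorded; uteri fixed in Bouin's solution 12 h, trimmed of connective tissue, washed with saturated alcoholic LiCl, dried 100 °C for 24 h, then weighed.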

[4] = target: T2, Estrogen receptor (Mus musculus); assay: Anti-uterotrophic effect in mice as uterus dry weight(mg) compared to body weight(g) at 500 ug/day dose; type: functional, tissue-based; how it was run: as §1
[5] = target: T2, Estrogen receptor (Mus musculus); assay: Uterotrophic effect in mice as uterus dry weight(mg) compared to body weight(g) at 100 ug/day dose; type: functional, tissue-based; how it was run: as §1
[6] = target: T2, Estrogen receptor (Mus musculus); assay: Uterotrophic effect in mice as uterus dry weight(mg) compared to body weight(g) at 20 ug/day dose; type: functional, tissue-based; how it was run: as §1
[7] = target: T2, Estrogen receptor (Mus musculus); assay: Uterotrophic effect in mice as uterus dry weight(mg) compared to body weight(g) at 4 ug/day dose; type: functional, tissue-based; how it was run: as §1
[8] = target: T2, Estrogen receptor (Mus musculus); assay: Anti-uterotrophic effect in mice as uterus dry weight(mg) compared to body weight(g) at 0 ug/day dose; type: functional, tissue-based; how it was run: as §1
[9] = target: T2, Estrogen receptor (Mus musculus); assay: Anti-uterotrophic effect in mice as uterus dry weight(mg) compared to body weight(g) at 100 ug/day dose; type: functional, tissue-based; how it was run: as §1
[10] = target: T2, Estrogen receptor (Mus musculus); assay: Uterotrophic effect in mice as uterus dry weight(mg) compared to body weight(g) at 500 ug/day dose; type: functional, tissue-based; how it was run: as §1
[11] = target: T2, Estrogen receptor (Mus musculus); assay: Anti-uterotrophic effect in mice as uterus dry weight(mg) compared to body weight(g) at 25 ug/day dose; type: functional, tissue-based; how it was run: as §1
[12] = target: T2, Estrogen receptor (Mus musculus); assay: Anti-uterotrophic effect in mice as uterus dry weight(mg) compared to body weight(g) at 5 ug/day dose; type: functional, tissue-based; how it was run: as §1
[13] = target: T1, Estrogen receptor (Bos taurus); assay: Ratio of association constants for estradiol and compound in estrogen receptor binding assay; type: protein assay
Mus musculus [14] = organism: Mus musculus; assay: Inhibition of estrone-stimulated uterine growth in mice at 5 ug
Mus musculus [15] = organism: Mus musculus; assay: Inhibition of estrone-stimulated uterine growth in mice at 25 ug
Mus musculus [16] = organism: Mus musculus; assay: Inhibition of estrone-stimulated uterine growth in mice at 100 ug
Mus musculus [17] = organism: Mus musculus; assay: Inhibition of estrone-stimulated uterine growth in mice at 500 ug
[18] = target: T2, Estrogen receptor (Mus musculus); assay: Uterotrophic effect in mice as uterus dry weight(mg) compared to body weight(g) at 10 ug/day dose; type: functional, tissue-based; how it was run: as §1
[19] = target: T2, Estrogen receptor (Mus musculus); assay: Uterotrophic effect in mice as uterus dry weight(mg) compared to body weight(g) at 2.5 ug/day dose; type: functional, tissue-based; how it was run: as §1
[20] = target: T2, Estrogen receptor (Mus musculus); assay: Uterotrophic effect in mice as uterus dry weight(mg) compared to body weight(g) at 250 ug/day dose; type: functional, tissue-based; how it was run: as §1
[21] = target: T2, Estrogen receptor (Mus musculus); assay: Uterotrophic effect in mice as uterus dry weight(mg) compared to body weight(g) at 50 ug/day dose; type: functional, tissue-based; how it was run: as §1
[22] = target: T2, Estrogen receptor (Mus musculus); assay: Anti-uterotrophic effect in mice as uterus dry weight(mg) compared to body weight(g) at 10 ug/day dose; type: functional, tissue-based; how it was run: as §1
[23] = target: T2, Estrogen receptor (Mus musculus); assay: Anti-uterotrophic effect in mice as uterus dry weight(mg) compared to body weight(g) at 2.5 ug/day dose; type: functional, tissue-based; how it was run: as §1
Mus musculus [24] = organism: Mus musculus; assay: Inhibition of estrone-stimulated uterine growth in mice at 10 ug
Mus musculus [25] = organism: Mus musculus; assay: Inhibition of estrone-stimulated uterine growth in mice at 2.5 ug
[26] = target: T2, Estrogen receptor (Mus musculus); assay: Uterotrophic effect in mice as uterus dry weight(mg) compared to body weight(g) at 25 ug/day dose; type: functional, tissue-based; how it was run: as §1
[27] = target: T2, Estrogen receptor (Mus musculus); assay: Uterotrophic effect in mice as uterus dry weight(mg) compared to body weight(g) at 5 ug/day dose; type: functional, tissue-based; how it was run: as §1
[28] = target: T2, Estrogen receptor (Mus musculus); assay: Anti-uterotrophic effect in mice as uterus dry weight(mg) compared to body weight(g) at 50 ug/day dose; type: functional, tissue-based; how it was run: as §1
Mus musculus [29] = organism: Mus musculus; assay: Inhibition of estrone-stimulated uterine growth in mice at 50 ug
[30] = target: T2, Estrogen receptor (Mus musculus); assay: Uterotrophic effect in mice as uterus dry weight(mg) compared to body weight(g) at 24 ug/day dose; type: functional, tissue-based; how it was run: as §1
[31] = target: T2, Estrogen receptor (Mus musculus); assay: Uterotrophic effect in mice as uterus dry weight(mg) compared to body weight(g) at 240 ug/day dose; type: functional, tissue-based; how it was run: as §1
[32] = target: T2, Estrogen receptor (Mus musculus); assay: Anti-uterotrophic effect in mice as uterus dry weight(mg) compared to body weight(g) at 2 ug/day dose; type: functional, tissue-based; how it was run: as §1
[33] = target: T2, Estrogen receptor (Mus musculus); assay: Uterotrophic effect in mice as uterus dry weight(mg) compared to body weight(g) at 80 ug/day dose; type: functional, tissue-based; how it was run: as §1
[34] = target: T2, Estrogen receptor (Mus musculus); assay: Uterotrophic effect in mice as uterus dry weight(mg) compared to body weight(g) at 8 ug/day dose; type: functional, tissue-based; how it was run: as §1
[35] = target: T2, Estrogen receptor (Mus musculus); assay: Anti-uterotrophic effect in mice as uterus dry weight(mg) compared to body weight(g) at 250 ug/day dose; type: functional, tissue-based; how it was run: as §1
Mus musculus [36] = organism: Mus musculus; assay: Inhibition of estrone-stimulated uterine growth in mice at 2 ug

Ka [1]	RA [2]	RAC [13]	SMILES	Effect [3]	Effect [5]	Effect [6]	Effect [7]	Effect [8]	Effect [9]	Effect [10]	Effect [11]	Effect [12]	Inhibition (Mus musculus [14])	Inhibition (Mus musculus [15])	Inhibition (Mus musculus [16])	Effect [22]	Inhibition (Mus musculus [24])	Effect [32]	Effect [35]	Inhibition (Mus musculus [36])	other results
2.1e+07 M⁻¹	0.0031	0.0029	CC(C)(c1ccc(F)c(O)c1)C(C)(C)c1ccc(F)c(O)c1	15.4	16.7	16.7	17.8	15.7	27.3	21.4	35.2	36.1	17.2%	20.9%	53.1%	–	–	–	–	–	Effect [4]: 25.2; Inhibition (Mus musculus [17]): 61.5%
480000 M⁻¹	7.1e-05	6.6e-05	CC(=O)Oc1cc(OC(C)=O)cc(C(C)(C)C(C)(C)c2cc(OC(C)=O)cc(OC(C)=O)c2)c1	11.4	–	–	–	12.6	41.3	–	39	–	–	9.1%	1.6%	37.5	14.4%	–	–	–	Effect [18]: 12.1; Effect [19]: 11.1; Effect [20]: 11.3; Effect [21]: 14.1; Effect [23]: 39.1; Inhibition (Mus musculus [25]): 8.9%
4e+07 M⁻¹	0.006	0.0056	CC(C)(c1ccc(O)c(O)c1)C(C)(C)c1ccc(O)c(O)c1	9.6	10	–	–	15.7	28.4	12.5	35	38.6	6.8%	21.5%	45.5%	–	–	–	–	–	Effect [26]: 8.9; Effect [27]: 9.7; Effect [28]: 32.8; Inhibition (Mus musculus [29]): 30.4%
3.5e+08 M⁻¹	0.052	0.048	CCC(c1cccc(O)c1)C(CC)c1cccc(O)c1 (stereo not given)	–	–	–	–	–	–	–	–	–	–	–	–	–	–	–	–	–	–
4.8e+07 M⁻¹	0.005	0.0046	CCC(CC)(c1ccc(O)cc1)C(CC)(CC)c1ccc(O)cc1	9.2	–	–	–	14	–	–	36.4	–	–	2.2%	–	34.6	10.3%	31.3	43.2	24.6%	Effect [30]: 23.6; Effect [31]: 43.7; Effect [33]: 31.9; Effect [34]: 15.3
2.8e+07 M⁻¹	0.0042	0.0039	CCC(CC)(c1cccc(O)c1)C(CC)(CC)c1cccc(O)c1	15.4	52.7	35.8	23.1	15.6	–	52.4	38	–	–	–	–	32.8	23%	27.4	42.9	47%	–
